Experimental findings from ChEMBL document CHEMBL2439990, “Serendipity in drug-discovery: a new series of 2-(benzyloxy)benzamides as TRPM8 antagonists” (Bioorg Med Chem Lett, 2013) are described below.

For series [1], the target named is Transient receptor potential cation channel subfamily M member 8 (Homo sapiens, UniProt Q7Z2W7). Kind of series: Inhibition of human TRPM8 (unknown origin) expressed in HEK293 cells assessed as inhibition of WS12-induced Ca2+ elevation by FLIPR assay. It is filed as cell-based. The method, boiled down:
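IC50 values plus modified Kb values computed from the geometric mean of agonist EC50 and slope. At least three independent experiments.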

Series [2] can be described thus: Lipophilicity, log D of the compound at pH 7.4. The series is classed as physicochemical. The following applies: buffer.
A short description of series [3]: Apparent intrinsic clearance in human liver microsomes. The following applies: read-out: CLH(app). The series is classed as ADME, Microsome.
Series [4] is described as follows: Half life in DMSO/aqueous buffer assessed as N-(2-(4-(benzyloxy)-3-methoxybenzylamino)ethyl)thiophene-2-carboxamide formation. The series is classed as physicochemical.
A further series is filed under the species Rattus norvegicus. The experiment in a line: Inhibition of rat calcium channel L-site diltiazem binding site at 10 uM.

The structures appear in SMILES notation. Where only a bound is given, the exact number is not on record here.

As for `CCCN(C(=O)c1ccccc1OCc1ccccc1)[C@@H]1CCC[C@H](N)C1` (racemic), in series [1], the IC50 is 1230 nM and the Kb stood at 1430 nM.

`CCN(C(=O)c1ccccc1Cc1ccccc1)[C@@H]1CCC[C@H](N)C1` (racemic): the Kb in series [1] is > 2000 nM.

As to `CCCCN(C(=O)c1ccccc1OCc1ccccc1)[C@@H]1CCC[C@H](N)C1` (racemic), in series [1], the IC50 was 1400 nM and the Kb turned out to be 1560 nM.

As to `CCN(C(=O)c1ccccc1OCc1ccccc1)[C@H]1CCC[C@@H](N)C1`, the Kb in series [1] turned out to be 1130 nM.

Turning to `CCN(C(=O)c1ccccc1OCc1ccccc1)C1CCNCC1`, the Kb in series [1] is > 5000 nM.

In the case of `CCN(C(=O)c1cnccc1OCc1ccccc1)[C@@H]1CCC[C@H](N)C1` (racemic), in series [1], the Kb was > 2000 nM.

With `CCN(C(=O)c1ccccc1OCc1ccccc1)[C@@H]1CCC[C@@H](N)C1` (racemic), the Kb in series [1] came to 1400 nM.

For the compound `CCN(C(=O)c1ccccc1OCc1ccccc1)[C@@H]1CC[C@H](N)C1` (racemic), the Kb in series [1] was > 5000 nM.

Regarding `CCN(C(=O)c1ccccc1-c1ccccc1)[C@@H]1CCC[C@H](N)C1` (racemic), the Kb in series [1] is > 2000 nM.

For the compound `CCN(C(=O)c1ccccc1OCc1ccc(Cl)cc1)[C@H]1CCC[C@@H](N)C1`, in series [1], the IC50 was 254 nM and the Kb amounted to 214 nM.

As to `O=C1NC(c2cccc([N+](=O)[O-])c2)=CCN1c1ccccc1O` [ICILLIN], in series [1], the EC50 amounted to 300 nM.

For `CCN(C(=O)c1ccccc1OCc1ccccc1)[C@@H]1CCC[C@H](NC(C)=O)C1` (racemic), the Kb in series [1] was > 5000 nM.

Take `CCN(C(=O)c1ccccc1OCc1ccccc1Cl)[C@H]1CCC[C@@H](N)C1`: in series [1], the IC50 stood at 85.4 nM and the Kb came out at 72 nM.

As for `COc1ccc(NC(=O)[C@@H]2C[C@H](C)CC[C@H]2C(C)C)cc1` [ACOLTREMON], in series [1], the EC50 was determined as 40 nM.

Regarding `CCN(C(=O)c1ccccc1OCc1ccccc1)C1CCNC1` (configuration not stated), the Kb in series [1] is > 5000 nM.

In the case of `CCN(C(=O)c1ccccc1OCc1ccccc1)[C@@H]1CC[C@@H](N)C1` (racemic), the Kb in series [1] was 2600 nM.

With `CC(C)N(C(=O)c1ccccc1OCc1ccccc1)[C@@H]1CCC[C@H](N)C1` (racemic), in series [1], the IC50 was 8780 nM and the Kb is 5130 nM.

With `CN(C(=O)c1ccccc1OCc1ccccc1)[C@@H]1CCC[C@H](N)C1` (racemic), in series [1], the IC50 amounted to 3150 nM and the Kb amounted to 3670 nM.

On to `CCN(C(=O)c1ccccc1OCc1ccccc1C#N)C1CCCC(N)C1` (racemic), for which, in series [1], the IC50 came to 1850 nM and the Kb was found to be 1250 nM.

On to `COc1cc(CN(CCN)C(=O)O[C@@H](C)c2ccccc2)ccc1OCc1ccccc1`, for which the Kb in series [1] came out at 7.8 nM.

With `NCCN(Cc1cccs1)C(=O)c1ccccc1OCc1ccccc1`, the logD in series [2] is 1.6. In addition, the microsomal CLint in series [3] is 149 µL/min/mg. Moreover, in series [1], the IC50 was 1240 nM and the Kb is 443 nM.

In the case of `CCN(C(=O)c1cccnc1OCc1ccccc1)[C@@H]1CCC[C@H](N)C1` (racemic), in series [1], the Kb is > 2000 nM.

Turning to `CCN(C(=O)c1ccncc1OCc1ccccc1)[C@@H]1CCC[C@H](N)C1` (racemic), the Kb in series [1] is > 2000 nM.

As to `CCN(C(=O)c1ccccc1OCc1ccccc1F)[C@H]1CCC[C@@H](N)C1`, in series [1], the IC50 is 435 nM and the Kb is 367 nM.

`N[C@H]1CCC[C@@H](N(C(=O)c2ccccc2OCc2ccccc2)C2CCC2)C1` (racemic): in series [1], the IC50 is 1360 nM and the Kb came out at 794 nM.

For `CCN(C(=O)c1ccccc1OCc1cccc(Cl)c1)C1CCCC(N)C1` (racemic), in series [1], the IC50 turned out to be 96.9 nM and the Kb worked out at 96.6 nM.

In the case of `CCN(C(=O)c1ccccc1OCc1ccccc1C)[C@@H]1CCC[C@H](N)C1`, in series [1], the IC50 came to 15.1 nM and the Kb turned out to be 12.7 nM.

As to `CCN(C(=O)c1ccccc1COc1ccccc1)[C@@H]1CCC[C@H](N)C1` (racemic), the Kb in series [1] was 280 nM.

With `COc1cc(CN(CCN)C(=O)c2cccs2)ccc1OCc1ccccc1`, in series [4], the t1/2 was < 2 h. Further, the Kb in series [1] stood at 8.4 nM.

In the case of `CN(C(=O)c1ccccc1OCc1ccccc1)[C@@H]1CCNC1`, the Kb in series [1] is > 10000 nM.

Consider `CCN(C(=O)c1ccccc1OCc1ccccc1C)[C@H]1CCC[C@@H](N)C1`, for which, in series [1], the IC50 is 291 nM and the Kb was determined as 246 nM.

For the compound `CCN(C(=O)c1ccccc1OCC(C)C)[C@@H]1CCC[C@H](N)C1` (racemic), the Kb in series [1] is > 2000 nM.

As to `CCN(C(=O)c1ccccc1OCc1ccccc1F)[C@@H]1CCC[C@H](N)C1`, the logD in series [2] came out at 0.7. Also, the microsomal CLint in series [3] was < 8 µL/min/mg. In series [1], the IC50 turned out to be 21.1 nM and the Kb stood at 17.8 nM.

Take `CCN(C(=O)c1ccccc1OCc1ccccc1Cl)[C@@H]1CCC[C@H](N)C1`: in series [1], the IC50 is 29.9 nM and the Kb is 13 nM.

In series [2], `CCN(C(=O)c1ccccc1OCc1ccccc1)[C@@H]1CCC[C@H](N)C1` showed a pH-dependent lipophilicity (logD) of 0.6. For the same compound, the microsomal CLint in series [3] was < 8 µL/min/mg. Besides, in the series listed under Rattus norvegicus, the inhibition was 61%. Moreover, in series [1], the IC50 came out at 76.2 nM and the Kb worked out at 56.3 nM.

As to `CCN(C(=O)c1ccccc1OCc1ccccc1)C1CCCC(N)C1` (racemic), the Kb in series [1] is < 100 nM.

For the compound `CCN(C(=O)c1ccccc1OCc1cccc(C#N)c1)C1CCCC(N)C1` (racemic), in series [1], the IC50 was 493 nM and the Kb turned out to be 491 nM.

On to `O=C(c1ccccc1OCc1ccccc1)N1C[C@H]2CNC[C@H]2C1`, for which the Kb in series [1] was > 10000 nM.

The compound `CCN(C(=O)c1ccccc1OCc1ccc(Cl)cc1)[C@@H]1CCC[C@H](N)C1` gave a logD in series [2] of 1.3. Further, the microsomal CLint in series [3] is < 10 µL/min/mg. Also, in series [1], the IC50 was determined as 19.3 nM and the Kb came to 16.1 nM.

For the compound `NN1CCN(C(=O)c2ccccc2OCc2ccccc2)CC1`, in series [1], the Kb is > 10000 nM.

For the compound `CCN(C(=O)c1ccccc1OCc1ccccc1)C1CCCNC1` (configuration not stated), in series [1], the Kb came out at 4860 nM.

On to `O=C(c1ccccc1OCc1ccccc1)N1CCNCC1`, for which, in series [1], the Kb is > 10000 nM.

For `N[C@H]1CCC[C@@H](N(C(=O)c2ccccc2OCc2ccccc2)C2CC2)C1` (racemic), in series [1], the IC50 was 2010 nM and the Kb turned out to be 2250 nM.

`CCN(C(=O)c1ccccc1OCc1ccc(C#N)cc1)C1CCCC(N)C1` (racemic): in series [1], the IC50 stood at 6780 nM and the Kb was found to be 4590 nM.

Regarding `NC1CCN(C(=O)c2ccccc2OCc2ccccc2)C1` (configuration not stated), the Kb in series [1] is > 10000 nM.

For `N[C@H]1CCC[C@@H](N(CC2CC2)C(=O)c2ccccc2OCc2ccccc2)C1` (racemic), in series [1], the IC50 was 593 nM and the Kb worked out at 665 nM.
